The values that follow come from ChEMBL document CHEMBL4715819, “Bicyclic Helical Peptides as Dual Inhibitors Selective for Bcl2A1 and Mcl-1 Proteins” (J Med Chem, 2018).

The structures appear in SMILES notation. The source made the active and inactive calls. The rule behind the calls is not given here. Positions of bridges follow the written chain, without caps; N, C: chain ends. Non-standard residues stand in square brackets, D forms with d. Residues, ends and D or L forms follow the SMILES beside them. ξ: configuration not given here. *: point of attachment. S5 = C=CCCC[C@](C)(N)C(=O)O; Propionyl = CCC(=O)*; ξDap = NCC(N)C(=O)O

Series [1] concerns SK-MEL-28. Nature of the series: Toxicity in human SK-MEL-28 cells at 50 uM incubated for 30 mins by LDH release assay. The class given is cell-based. Particulars: sk-mel-28, 0.5 h. On the technique in general: Release of lactate dehydrogenase indicates damage to the cell membrane.
Series [2] has as its target T1, Bcl-2-like protein 2 (Homo sapiens) (UniProt Q92843).
T1 sequence (whole entry): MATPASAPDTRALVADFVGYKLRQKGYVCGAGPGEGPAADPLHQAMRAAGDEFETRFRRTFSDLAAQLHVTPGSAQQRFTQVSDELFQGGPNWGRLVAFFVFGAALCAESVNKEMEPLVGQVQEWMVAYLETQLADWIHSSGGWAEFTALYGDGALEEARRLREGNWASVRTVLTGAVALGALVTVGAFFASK
Nature of the series: Binding affinity to human Bcl-w incubated for 2 hrs by FBid based competitive FP assay.

In series [3] the test system is SK-MEL-28. As to the kind of experiment: Synergistic cytotoxicity in human SK-MEL-28 cells assessed as reduction in cell viability at 1.25 to 30 uM incubated for 48 hrs in presence of etoposide by MTT assay. The class given is functional, cell-based. The following applies: dose 1.25-30 µM.
The target in series [4] is Bcl-2-like protein 1 (Homo sapiens) (UniProt Q07817). As to the kind of experiment: Binding affinity to human Bcl-xL incubated for 2 hrs by FBid based competitive FP assay.
Series [5] has as its system SK-MEL-28. As to the kind of experiment: Cytotoxicity in human SK-MEL-28 cells assessed as reduction in cell viability incubated for 48 hrs by MTT assay. It counts as functional, cell-based. In a few lines:
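SK-MEL-28 cells grown in DMEM with 10% FBS and penicillin/streptomycin. Peptide applied over a concentration series for 48 h. Viability read by MTT, and IC50 taken from the dose–response.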

Series [6] addresses Bcl-2-like protein 11/Bcl-2-related protein A1 (Homo sapiens) (UniProt O43521+Q16548). As to the kind of experiment: Inhibition of Bcl2A1-Bim interaction in human SK-MEL-28 cells at 30 uM incubated for 24 hrs by immunoprecipitation assay. The class given is cell-based.
The target of series [7] is Induced myeloid leukemia cell differentiation protein Mcl-1 (Homo sapiens, UniProt Q07820). As to the kind of experiment: Binding affinity to human Mcl1 incubated for 2 hrs by FBid based competitive FP assay.
For series [8], the target named is Induced myeloid leukemia cell differentiation protein Mcl-1/Bcl-2-like protein 11 (Homo sapiens) (UniProt Q07820+O43521). As to the kind of experiment: Inhibition of Mcl1-Bim interaction in human SK-MEL-28 cells at 30 uM incubated for 24 hrs by immunoprecipitation assay. It counts as cell-based.
Series [9] has as its target T2, Bcl-2-related protein A1 (Homo sapiens) (UniProt Q16548).
T2 sequence (whole entry): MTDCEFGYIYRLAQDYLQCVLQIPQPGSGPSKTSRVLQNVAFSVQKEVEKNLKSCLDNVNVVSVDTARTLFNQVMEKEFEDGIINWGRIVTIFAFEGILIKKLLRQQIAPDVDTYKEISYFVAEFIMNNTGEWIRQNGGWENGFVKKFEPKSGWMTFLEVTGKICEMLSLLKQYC
As to the kind of experiment: Binding affinity to human Bcl2A1 incubated for 2 hrs by FBid based competitive FP assay.

Induced myeloid leukemia cell differentiation protein Mcl-1, sequence (Q07820 whole entry): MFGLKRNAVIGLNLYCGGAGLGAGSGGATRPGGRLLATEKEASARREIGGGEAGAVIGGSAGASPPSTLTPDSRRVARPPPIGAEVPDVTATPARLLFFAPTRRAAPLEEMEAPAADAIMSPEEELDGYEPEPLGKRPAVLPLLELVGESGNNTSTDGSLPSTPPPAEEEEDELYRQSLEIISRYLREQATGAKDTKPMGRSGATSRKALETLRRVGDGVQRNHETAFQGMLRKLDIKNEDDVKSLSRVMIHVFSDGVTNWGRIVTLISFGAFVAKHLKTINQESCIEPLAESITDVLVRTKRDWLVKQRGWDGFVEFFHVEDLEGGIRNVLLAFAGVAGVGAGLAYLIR
Induced myeloid leukemia cell differentiation protein Mcl-1/Bcl-2-like protein 11 (Homo sapiens), sequence (O43521 whole entry, looked up): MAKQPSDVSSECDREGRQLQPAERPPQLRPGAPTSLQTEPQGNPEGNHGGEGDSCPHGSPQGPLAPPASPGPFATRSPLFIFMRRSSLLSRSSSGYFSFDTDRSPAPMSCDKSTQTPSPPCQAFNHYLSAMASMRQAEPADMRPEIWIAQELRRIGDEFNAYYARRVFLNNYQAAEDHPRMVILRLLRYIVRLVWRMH
Induced myeloid leukemia cell differentiation protein Mcl-1/Bcl-2-like protein 11 (Homo sapiens), sequence (Q07820 whole entry, looked up): as the sequence (Q07820 whole entry) above
Bcl-2-like protein 11/Bcl-2-related protein A1 (Homo sapiens), sequence (O43521 whole entry, looked up, one chain of several): as the sequence (O43521 whole entry, looked up) above
Bcl-2-like protein 1 (Homo sapiens), sequence (Q07817 whole entry): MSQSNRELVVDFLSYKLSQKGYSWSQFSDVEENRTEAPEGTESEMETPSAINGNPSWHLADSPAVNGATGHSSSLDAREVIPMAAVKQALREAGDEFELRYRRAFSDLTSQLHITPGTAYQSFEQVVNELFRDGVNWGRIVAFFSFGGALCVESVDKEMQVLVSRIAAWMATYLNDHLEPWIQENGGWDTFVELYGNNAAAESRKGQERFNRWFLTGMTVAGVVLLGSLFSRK

Turning to `CCC(=O)NCC1NC(=O)[C@@](C)(NC(C)=O)CCC/C=C/CCC[C@@](C)(C(=O)N[C@@H](CC(C)C)C(=O)N[C@@H](CC(C)C)C(=O)N[C@@H](CCCNC(=N)N)C(=O)N[C@H]2CCCCNC(=O)C[C@@H](C(=O)N[C@@H](Cc3ccccc3)C(N)=O)NC(=O)[C@H](CC(=O)O)NC(=O)CNC(=O)[C@H]([C@@H](C)CC)NC2=O)NC(=O)[C@H](C)NC(=O)[C@H]([C@@H](C)CC)NC1=O` (stereo not given in full) (Ac-[S5][ξDap](Propionyl)IA[S5]LLRKIGDDF-NH2; staple (E) 1-5; lactam 9-13), the Activity entry in the series on SK-MEL-28 [1] is “Non-Toxic”; in the series with SK-MEL-28 [5], “Dose-dependent effect”. The outcome in series [2] and in series [4] was inactive. Besides, the outcome (with SK-MEL-28 [3]; in series [7]; in series [9]) was Active. The half-inhibitory concentration (IC50) in the series on SK-MEL-28 [5] (SK-MEL-28, 48 h) was determined as 8.8 µM. Moreover, the inhibition result in [6] and in series [8] was “Active” each time.

The IC50 is the concentration needed to halve the response being measured.
